Results on four compounds are retold here after PMC3943421 (Biochemistry, 2012).

Experiment [1] deals with FPRck-inhibited thrombin (anion-binding exosite II) (Homo sapiens, UniProt P00734). Briefly: Surface plasmon resonance. The settings on record: SPR; for measurable binding to thrombin (in words): HBS-EP+, 25°C (Figure 3). The method in brief: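 Biotinylated peptides captured on streptavidin chips at 150 RU after three 60 s 1 M NaCl/50 mM NaOH conditioning pulses, with blank reference cells. HBS-EP+ (10 mM HEPES pH 7.4, 150 mM NaCl, 0.05% P20, 3 mM EDTA), 25°C. Serial thrombin injections for 20 s at 50 μl/min, 30 s dissociation, no regeneration. Buffer-only and reference signals subtracted. Equilibrium 1:1 Langmuir Kd from three replicates with fresh dilutions.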

For experiment [2], the target named is wild-type γ′ peptide (fibrinogen γ′ chain 410-427, both tyrosines phosphorylated). The experiment can be described thus: SPR.
The target is the same in experiment [3]. Briefly: SPR. This is another data set of the same source.
For experiment [4] the target is unchanged. Briefly: SPR. This is another data set of the same source.
Experiment [5] deals with γ′ analog peptide #5 (Asp419Asn). The experiment can be described thus: SPR.
Experiment [6] concerns the target γ′ analog peptide #9 (Asp426Asn). Briefly: SPR.
Experiment [7] deals with γ′ analog peptide #13 (carboxyl terminal three charges substituted). Briefly: SPR.
The target in a further experiment is γ′ analog peptide #8. The experiment can be described thus: SPR.
Experiment [8] concerns the target γ′ analog peptide #4 (pTyr418Tyr). The experiment can be described thus: SPR.
The next experiment addresses γ′ analog peptide #1. Briefly: SPR.
The target of experiment [9] is wild-type γ′ peptide (fibrinogen γ′ chain 410-427, both tyrosines phosphorylated). The experiment can be described thus: SPR. The source holds these as a separate data set.
For a further experiment, the target named is γ′ analog peptide #2. Briefly: SPR.
For the next experiment, the target named is γ′ analog peptide #3. The experiment can be described thus: SPR.
The target in experiment [10] is γ′ analog peptide #6 (pTyr422Tyr). The experiment can be described thus: SPR.
The target in a further experiment is γ′ analog peptide #7. Briefly: SPR.
The target of experiment [11] is γ′ analog peptide #12 (amino terminal three charges substituted). Briefly: SPR.
For experiment [12], the target named is wild-type γ′ peptide (fibrinogen γ′ chain 410-427, both tyrosines phosphorylated). Briefly: SPR. The source holds these as a separate data set.

Read-outs that look alike come from different tables or passages of the source. Square brackets hold non-standard residues; d marks the D form. Peptide text beside a SMILES is read from it. pY = N[C@@H](Cc1ccc(OP(=O)(O)O)cc1)C(=O)O

`CC(C)C[C@H](NC(=O)[C@H](CC(=O)O)NC(=O)[C@H](CC(=O)O)NC(=O)[C@H](CCC(=O)O)NC(=O)[C@@H]1CCCN1C(=O)[C@H](Cc1ccc(OP(=O)(O)O)cc1)NC(=O)[C@H](CC(C)C)NC(=O)[C@H](CO)NC(=O)[C@H](CC(=O)O)NC(=O)[C@H](Cc1ccc(OP(=O)(O)O)cc1)NC(=O)[C@H](CCC(=O)O)NC(=O)[C@@H](NC(=O)[C@H](CCC(=O)O)NC(=O)[C@H](C)NC(=O)[C@@H]1CCCN1C(=O)[C@H](Cc1c[nH]cn1)NC(=O)[C@H](CCC(=O)O)NC(=O)[C@@H]1CCCN1)[C@@H](C)O)C(=O)O` [Wild-type] (H-PEHPAETE[pY]DSL[pY]PEDDL-OH) came in with a Kd in experiment [1] (Kd (mean ± standard error of the mean), [NaCl] 150 mM, 25°C) of 488 ± 42 nM.

For FPRck-inhibited thrombin (enzyme), the Kd in experiment [2] was determined as 488 nM; in experiment [3], 120000 nM; in experiment [4], 6050 nM; in experiment [5] it was 705 nM; in experiment [6] it was 465 nM; in experiment [7], 3190 nM. Besides, the Kd in the experiment with γ′ analog peptide #8 turned out to be 608 nM; in [8], 583 nM; with γ′ analog peptide #1, 441 nM; in experiment [9], 440 nM; with γ′ analog peptide #2, 485 nM; with γ′ analog peptide #3, 541 nM. In addition, the Kd in experiment [10] is 702 nM; in the experiment with γ′ analog peptide #7, 582 nM; in experiment [11], 1970 nM; in experiment [12], 18600 nM.

For PEHPAETE YNSL YPEDDL [#10], the “measurable binding to thrombin (in words)” value in experiment [1] is recorded as “complete absence of measurable binding”.

Take PQHPAQTQpYDSLpYPQNNL [#11]: the “measurable binding to thrombin (in words)” value in experiment [1] is “no measurable interaction with thrombin”.
